The values that follow come from ChEMBL document CHEMBL4265950, “Discovery of furyl/thienyl β-carboline derivatives as potent and selective PDE5 inhibitors with excellent vasorelaxant effect” (Eur J Med Chem, 2018).

By IC50 is commonly meant the concentration at which inhibition is half-maximal. What is called inhibition is the drop in the measured response relative to a control, in per cent.

Test [1] deals with T1, cGMP-specific 3',5'-cyclic phosphodiesterase (Homo sapiens, UniProt O76074). Nature of the test: Inhibition of full length recombinant human N-terminal GST-tagged PDE5A1 expressed in baculovirus infected sf9 cells using FAM-cyclic-3',5-GMP as substrate after 1 hr by fluorescence polarization assay. (In general: Polarisation of emitted light reports the rotation of a fluorescent probe.)

For test [2], the target named is T1, cGMP-specific 3',5'-cyclic phosphodiesterase. Nature of the test: Inhibition of full length recombinant human N-terminal GST-tagged PDE5A1 expressed in baculovirus infected sf9 cells at 100 nM using FAM-cyclic-3',5-GMP as substrate after 1 hr by fluorescence polarization assay relative to control. The method in brief: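 Single-point test at 100 nM, reported as percent inhibition. Human PDE5 at 15 ng/mL with 100 nM FAM-cGMP in MOPS pH 7.5 buffer (MgCl2, EDTA, BSA, DTT), 1% DMSO final, 60 min at 25 °C. Binding agent added for 1 h, then fluorescence polarization read at […] nm.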

The species entered for test [3] is Homo sapiens. Nature of the test: Selectivity index, ratio of IC50 for inhibition of full length recombinant human N-terminal GST-tagged PDE6C expressed in baculovirus infected sf9 cells to IC50 for inhibition of full length recombinant human N-terminal GST-tagged PDE5A1 expressed in baculovirus infected sf9 cells.
The target of test [4] is cGMP-dependent 3',5'-cyclic phosphodiesterase (Homo sapiens, UniProt O00408). Nature of the test: Inhibition of recombinant human N-terminal FLAG-tagged PDE2A (2 to 941 residues) expressed in baculovirus infected sf9 cells using FAM-cyclic-3',5-AMP as substrate after 1 hr by fluorescence polarization assay. In a few lines: (§1)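 Fluorescence polarization assay run at 25 °C for 60 min in 40 mM MOPS pH 7.5, 0.5 mM EDTA, 15 mM MgCl2, 0.15 mg/mL BSA, 1 mM DTT, 0.05% ProClin 200. Contained 15 ng/mL PDE isoform and 100 nM FAM-cGMP or FAM-cAMP according to isoform, with 1% DMSO final. Binding agent added for 1 h at 25 °C; read at […] nm. IC50 from normalized nonlinear dose-response fit.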

In test [5] the target is 3',5'-cyclic-AMP phosphodiesterase 4A (Homo sapiens, UniProt P27815). Description: Inhibition of full length recombinant human N-terminal GST-tagged PDE4A1A expressed in baculovirus infected sf9 cells using FAM-cyclic-3',5-AMP as substrate after 1 hr by fluorescence polarization assay.
Test [6] is filed under the species Homo sapiens. Nature of the test: Selectivity index, ratio of IC50 for inhibition of full length recombinant human N-terminal GST-tagged PDE11A4 expressed in baculovirus infected sf9 cells to IC50 for inhibition of full length recombinant human N-terminal GST-tagged PDE5A1 expressed in baculovirus infected sf9 cells.
For test [7], the target named is Dual 3',5'-cyclic-AMP and -GMP phosphodiesterase 11A (Homo sapiens, UniProt Q9HCR9). Nature of the test: Inhibition of full length recombinant human N-terminal GST-tagged PDE11A4 expressed in baculovirus infected sf9 cells using FAM-cyclic-3',5-AMP as substrate after 1 hr by fluorescence polarization assay.
Test [8] concerns the target Cone cGMP-specific 3',5'-cyclic phosphodiesterase subunit alpha' (Homo sapiens, UniProt P51160). Nature of the test: Inhibition of full length recombinant human N-terminal GST-tagged PDE6C expressed in baculovirus infected sf9 cells using […] as substrate after 1 hr by fluorescence polarization assay.
For test [9], the target named is Dual specificity calcium/calmodulin-dependent 3',5'-cyclic nucleotide phosphodiesterase 1A (Homo sapiens, UniProt P54750). Description: Inhibition of full length recombinant human N-terminal GST-tagged PDE1A expressed in baculovirus infected sf9 cells using FAM-cyclic-3',5-AMP as substrate after 1 hr by fluorescence polarization assay. In a few lines:
as §1

Test [10] addresses cGMP-inhibited 3',5'-cyclic phosphodiesterase 3B (Homo sapiens, UniProt Q13370). Nature of the test: Inhibition of recombinant human N-terminal GST-tagged PDE3B (592 to end residues) expressed in baculovirus infected sf9 cells using FAM-cyclic-3',5-AMP as substrate after 1 hr by fluorescence polarization assay. The method in brief: as §1

Sequence of Cone cGMP-specific 3',5'-cyclic phosphodiesterase subunit alpha' (P51160 whole entry): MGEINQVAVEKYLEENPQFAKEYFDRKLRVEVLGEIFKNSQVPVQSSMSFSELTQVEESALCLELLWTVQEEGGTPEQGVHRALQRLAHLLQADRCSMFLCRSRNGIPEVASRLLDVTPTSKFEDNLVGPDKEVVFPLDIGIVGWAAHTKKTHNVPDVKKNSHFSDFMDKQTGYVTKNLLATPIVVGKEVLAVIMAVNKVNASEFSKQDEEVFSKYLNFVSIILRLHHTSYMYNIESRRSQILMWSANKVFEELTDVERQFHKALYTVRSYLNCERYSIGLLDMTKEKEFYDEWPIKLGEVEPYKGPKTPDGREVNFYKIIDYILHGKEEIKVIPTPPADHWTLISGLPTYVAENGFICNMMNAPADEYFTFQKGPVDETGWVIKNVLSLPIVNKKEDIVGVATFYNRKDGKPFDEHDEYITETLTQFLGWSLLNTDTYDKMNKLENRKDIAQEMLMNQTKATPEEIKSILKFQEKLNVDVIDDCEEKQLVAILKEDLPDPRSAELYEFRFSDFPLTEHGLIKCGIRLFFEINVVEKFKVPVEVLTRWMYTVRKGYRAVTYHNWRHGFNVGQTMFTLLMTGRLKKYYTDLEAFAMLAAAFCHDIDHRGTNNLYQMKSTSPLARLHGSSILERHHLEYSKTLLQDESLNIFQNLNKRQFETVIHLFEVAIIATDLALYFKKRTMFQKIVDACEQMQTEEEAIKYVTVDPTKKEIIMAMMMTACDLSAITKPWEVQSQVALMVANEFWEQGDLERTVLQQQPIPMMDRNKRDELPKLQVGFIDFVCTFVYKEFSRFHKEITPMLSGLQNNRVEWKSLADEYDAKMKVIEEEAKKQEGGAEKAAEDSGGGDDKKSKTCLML
Sequence of Dual 3',5'-cyclic-AMP and -GMP phosphodiesterase 11A (Q9HCR9 whole entry): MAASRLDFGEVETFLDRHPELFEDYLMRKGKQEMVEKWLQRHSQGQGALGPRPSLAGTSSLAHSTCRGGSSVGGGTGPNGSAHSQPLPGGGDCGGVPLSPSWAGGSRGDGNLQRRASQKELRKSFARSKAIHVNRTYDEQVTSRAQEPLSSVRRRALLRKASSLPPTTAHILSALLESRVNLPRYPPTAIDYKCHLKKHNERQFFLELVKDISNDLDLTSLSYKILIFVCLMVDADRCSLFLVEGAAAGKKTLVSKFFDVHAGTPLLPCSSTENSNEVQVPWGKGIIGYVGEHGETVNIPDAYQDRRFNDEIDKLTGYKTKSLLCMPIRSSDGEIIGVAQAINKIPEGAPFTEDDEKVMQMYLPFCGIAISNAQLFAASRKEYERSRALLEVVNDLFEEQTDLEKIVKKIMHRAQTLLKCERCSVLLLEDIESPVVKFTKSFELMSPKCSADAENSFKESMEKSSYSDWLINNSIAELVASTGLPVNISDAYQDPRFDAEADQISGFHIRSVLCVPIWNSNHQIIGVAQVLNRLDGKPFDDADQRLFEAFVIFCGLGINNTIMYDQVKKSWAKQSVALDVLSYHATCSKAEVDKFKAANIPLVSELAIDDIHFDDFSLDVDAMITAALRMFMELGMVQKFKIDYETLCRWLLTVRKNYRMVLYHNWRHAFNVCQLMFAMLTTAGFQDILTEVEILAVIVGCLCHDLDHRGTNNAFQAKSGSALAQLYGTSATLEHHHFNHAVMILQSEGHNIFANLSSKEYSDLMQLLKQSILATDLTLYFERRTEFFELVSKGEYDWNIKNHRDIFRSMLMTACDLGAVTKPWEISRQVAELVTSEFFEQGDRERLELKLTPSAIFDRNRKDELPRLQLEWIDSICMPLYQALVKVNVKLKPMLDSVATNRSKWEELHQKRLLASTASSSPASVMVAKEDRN
Sequence of Dual specificity calcium/calmodulin-dependent 3',5'-cyclic nucleotide phosphodiesterase 1A (P54750 whole entry): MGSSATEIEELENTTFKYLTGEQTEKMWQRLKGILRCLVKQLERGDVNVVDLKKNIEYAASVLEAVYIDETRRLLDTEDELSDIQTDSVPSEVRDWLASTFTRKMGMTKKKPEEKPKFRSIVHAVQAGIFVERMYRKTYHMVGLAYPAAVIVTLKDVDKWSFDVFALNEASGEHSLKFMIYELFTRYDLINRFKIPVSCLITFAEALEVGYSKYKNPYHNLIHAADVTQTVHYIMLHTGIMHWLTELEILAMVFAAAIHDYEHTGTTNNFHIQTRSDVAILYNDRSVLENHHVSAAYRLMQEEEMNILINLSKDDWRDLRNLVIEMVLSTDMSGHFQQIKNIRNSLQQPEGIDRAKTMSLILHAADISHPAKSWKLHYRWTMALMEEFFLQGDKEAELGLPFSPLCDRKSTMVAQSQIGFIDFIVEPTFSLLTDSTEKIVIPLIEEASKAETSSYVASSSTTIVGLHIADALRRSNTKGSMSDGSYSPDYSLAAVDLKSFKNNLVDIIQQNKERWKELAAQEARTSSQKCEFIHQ
Sequence of cGMP-inhibited 3',5'-cyclic phosphodiesterase 3B (Q13370 whole entry): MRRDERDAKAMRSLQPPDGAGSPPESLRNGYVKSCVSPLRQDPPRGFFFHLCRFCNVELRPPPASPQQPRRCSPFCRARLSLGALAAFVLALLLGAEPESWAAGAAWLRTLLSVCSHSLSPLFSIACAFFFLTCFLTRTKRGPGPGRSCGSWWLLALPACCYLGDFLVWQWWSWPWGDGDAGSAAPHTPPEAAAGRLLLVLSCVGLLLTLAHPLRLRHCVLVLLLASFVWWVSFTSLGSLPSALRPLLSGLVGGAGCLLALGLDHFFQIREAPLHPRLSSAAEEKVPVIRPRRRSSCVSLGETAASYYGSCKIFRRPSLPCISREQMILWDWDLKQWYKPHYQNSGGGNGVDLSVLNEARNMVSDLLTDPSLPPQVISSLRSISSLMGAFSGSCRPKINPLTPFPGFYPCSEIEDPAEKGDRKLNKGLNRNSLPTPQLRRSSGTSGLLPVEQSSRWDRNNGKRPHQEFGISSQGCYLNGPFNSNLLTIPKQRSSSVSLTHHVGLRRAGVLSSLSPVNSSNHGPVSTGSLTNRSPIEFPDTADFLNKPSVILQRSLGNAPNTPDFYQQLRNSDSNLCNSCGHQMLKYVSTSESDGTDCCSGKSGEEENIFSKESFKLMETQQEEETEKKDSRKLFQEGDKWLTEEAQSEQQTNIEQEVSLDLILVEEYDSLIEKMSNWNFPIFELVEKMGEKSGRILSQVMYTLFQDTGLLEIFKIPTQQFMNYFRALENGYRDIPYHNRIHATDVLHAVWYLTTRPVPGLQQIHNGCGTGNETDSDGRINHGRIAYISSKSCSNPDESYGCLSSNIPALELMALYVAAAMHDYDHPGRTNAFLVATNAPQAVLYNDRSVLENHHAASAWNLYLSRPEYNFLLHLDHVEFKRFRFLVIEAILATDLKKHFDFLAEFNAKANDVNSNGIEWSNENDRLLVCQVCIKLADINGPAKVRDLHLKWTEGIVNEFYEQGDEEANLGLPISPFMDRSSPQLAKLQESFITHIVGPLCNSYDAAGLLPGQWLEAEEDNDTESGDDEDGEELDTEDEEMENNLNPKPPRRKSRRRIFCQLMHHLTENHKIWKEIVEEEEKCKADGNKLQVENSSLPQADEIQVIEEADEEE
Sequence of cGMP-dependent 3',5'-cyclic phosphodiesterase (O00408 whole entry, the tested form may be a part, canonical isoform): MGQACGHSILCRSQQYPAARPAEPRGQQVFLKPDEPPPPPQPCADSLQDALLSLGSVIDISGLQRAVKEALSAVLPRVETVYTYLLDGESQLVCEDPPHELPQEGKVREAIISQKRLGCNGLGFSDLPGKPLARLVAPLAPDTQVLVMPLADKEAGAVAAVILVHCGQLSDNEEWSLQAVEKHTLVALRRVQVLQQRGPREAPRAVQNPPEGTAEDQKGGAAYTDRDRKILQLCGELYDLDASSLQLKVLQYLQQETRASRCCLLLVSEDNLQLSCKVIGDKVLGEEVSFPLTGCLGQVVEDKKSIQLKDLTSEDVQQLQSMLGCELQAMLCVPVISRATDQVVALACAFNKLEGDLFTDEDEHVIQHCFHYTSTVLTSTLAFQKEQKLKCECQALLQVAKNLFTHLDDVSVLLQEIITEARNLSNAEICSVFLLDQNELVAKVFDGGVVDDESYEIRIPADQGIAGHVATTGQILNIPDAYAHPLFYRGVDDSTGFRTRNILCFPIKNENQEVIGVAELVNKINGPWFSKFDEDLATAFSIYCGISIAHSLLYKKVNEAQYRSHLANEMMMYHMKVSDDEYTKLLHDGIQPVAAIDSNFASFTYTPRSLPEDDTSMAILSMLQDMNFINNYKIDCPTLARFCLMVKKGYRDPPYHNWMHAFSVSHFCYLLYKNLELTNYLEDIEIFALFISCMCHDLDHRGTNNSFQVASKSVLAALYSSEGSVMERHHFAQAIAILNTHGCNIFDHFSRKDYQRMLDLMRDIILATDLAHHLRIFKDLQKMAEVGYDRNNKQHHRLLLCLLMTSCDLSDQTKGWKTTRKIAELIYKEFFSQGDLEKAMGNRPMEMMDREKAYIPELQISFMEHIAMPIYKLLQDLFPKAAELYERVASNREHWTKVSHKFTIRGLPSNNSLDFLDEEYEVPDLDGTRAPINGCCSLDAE

For the molecule `CCc1ccc([C@H]2c3[nH]c4ccccc4c3C[C@@H]3C(=O)N(CC)C(=O)N23)s1`, the IC50 in test [1] amounted to 155 nM. Besides, the inhibition in test [2] turned out to be 45.8%. For the molecule `Cc1ccc(C(=O)c2[nH]c3ccccc3c2CCNc2ccc(-c3ccccn3)cn2)s1`, the inhibition in test [2] was 20.4%.

On to `CCN1C(=O)[C@@H]2Cc3c([nH]c4ccccc34)[C@H](c3sccc3C)N2C1=O`, for which, in test [2], the inhibition stood at 27.7%. For `CCc1ccc(C(=O)c2[nH]c3ccccc3c2CCNc2ncc(-c3ccc(OC)c(OC)c3)cn2)o1`, the inhibition in test [2] was 29.1%. Still for that read-out and setting: next, `Cc1cc(C(=O)c2[nH]c3ccccc3c2CCNc2ccc(-c3ccccn3)cn2)sc1C`: 1.7%; `CCc1ccc(C(=O)c2[nH]c3ccccc3c2C[C@H]2NC(=O)N(CC)C2=O)s1`: 11.1%.

Turning to `Cc1cc(C2c3[nH]c4ccccc4c3CCN2c2ccc(-c3ccccn3)cn2)sc1C` (centres undefined), in [2], the inhibition was 21.2%. Same read-out and setting: with `CCc1ccc(C2c3[nH]c4ccccc4c3CCN2C(=O)/C=C/c2cccc(Br)c2)s1` (centres undefined) the figure was 33.7%.

For `CCc1ccc([C@H]2c3[nH]c4ccccc4c3C[C@H]3C(=O)N(C)CC(=O)N23)o1`, in [1], the half-maximal inhibitory concentration (IC50) was 56.4 nM. Further, in test [2], the inhibition came to 69%. Turning to `CCc1ccc([C@H]2c3[nH]c4ccccc4c3C[C@@H]3C(=O)N(CC)C(=O)N23)o1`, the Ratio IC50 in test [3] came to 0.4; in test [6], 29. Also, the IC50 was above 20000 nM in [4]; 27.6 nM in test [1]; above 10000 nM in test [5]; 802 nM in test [7]; 10 nM in [8]; above 20000 nM in test [9]. Also, the concentration for half-maximal inhibition (IC50) in [10] was above 20000 nM. Besides, the inhibition in test [2] was determined as 83.6%. Take `CCc1ccc(C2c3[nH]c4ccccc4c3CCN2c2ncc(-c3ccc(OC)c(OC)c3)cn2)o1` (centres undefined): the 50% inhibitory concentration (IC50) in test [1] turned out to be 177 nM. Also, the inhibition in test [2] worked out at 47.6%. For the molecule `CCc1ccc([C@H]2c3[nH]c4ccccc4c3C[C@H]3C(=O)N(C)CC(=O)N23)s1`, the Ratio IC50 in [3] and in test [6] was above 50 in each case. Further, the IC50 was above 20000 nM in test [4]; 19.9 nM in test [1]; above 10000 nM in [5]; above 1000 nM in test [7]; above 1000 nM in test [8]; above 20000 nM in test [9]. Further, in test [10], the half-inhibitory concentration (IC50) was above 20000 nM. Further, the inhibition in test [2] came out at 86.7%. In the case of `CCCCN1C(=O)[C@@H]2Cc3c([nH]c4ccccc34)[C@H](c3ccc(CC)s3)N2C1=O`, the inhibition in test [2] was determined as 35.9%. Same read-out and setting: next, `CCc1ccc(C(=O)c2[nH]c3ccccc3c2CCNc2ncc(-c3ccc(OC)c(OC)c3)cn2)s1`: 24.7%; `Cc1ccc(C(=O)c2[nH]c3ccccc3c2CCNc2ccc(-c3ccccn3)cn2)o1`: 23.7%.

As for `CCc1ccc(C2c3[nH]c4ccccc4c3CCN2C(=O)/C=C/c2ccc(C(=O)O)cc2)s1` (centres undefined), the 50% inhibitory concentration (IC50) in test [1] was 235 nM. Moreover, the inhibition in test [2] was 47.4%. With `CCc1ccc(C2c3[nH]c4ccccc4c3CCN2c2ncc(-c3ccc(OC)c(OC)c3)cn2)s1` (centres undefined), in test [2], the inhibition was 27.6%.

As for `Cc1ccsc1[C@H]1c2[nH]c3ccccc3c2C[C@@H]2C(=O)N(C)CC(=O)N12`, the IC50 in [1] was determined as 97.5 nM. In addition, the inhibition in test [2] was 57.4%. As for `Cc1ccc([C@H]2c3[nH]c4ccccc4c3C[C@@H]3C(=O)N(C)CC(=O)N23)s1`, the inhibition in [2] was found to be 40.2%. Same read-out and setting: with `Cc1ccc([C@H]2c3[nH]c4ccccc4c3C[C@@H]3C(=O)N(C)CC(=O)N23)o1` the figure was 40.5%. On the same count and under the same terms, with `CN1CC(=O)N2[C@@H](c3ccco3)c3[nH]c4ccccc4c3C[C@@H]2C1=O` the figure was 35.2%. Still for that read-out and setting: with `CCCCN1C(=O)[C@H]2Cc3c([nH]c4ccccc34)[C@H](c3ccc(CC)s3)N2C1=O` the figure was 37.9%; with `CN1CC(=O)N2[C@H](c3ccco3)c3[nH]c4ccccc4c3C[C@@H]2C1=O`, 48.1%.

Turning to `CN1CC(=O)N2[C@H](c3sccc3Br)c3[nH]c4ccccc4c3C[C@@H]2C1=O`, the 50% inhibitory concentration (IC50) in [1] turned out to be 80.2 nM. The inhibition in test [2] is 67.2%. As for `CCc1ccc([C@H]2c3[nH]c4ccccc4c3C[C@@H]3C(=O)N(C)CC(=O)N23)o1`, the inhibition in test [2] came out at 39.1%. Still for that read-out and setting: with `COc1cccc2cc(C(=O)c3[nH]c4ccccc4c3CCNc3ccc(-c4ccccn4)cn3)oc12` the figure was 23.9%. With `Cc1ccsc1[C@@H]1c2[nH]c3ccccc3c2C[C@@H]2C(=O)N(C)CC(=O)N12`, the IC50 in test [1] came out at 50.2 nM. Moreover, in test [2], the inhibition is 66.7%. As to `CCc1ccc(C2c3[nH]c4ccccc4c3C(=O)CN2c2ncc(-c3ccc(OC)c(OC)c3)cn2)s1` (centres undefined), the Ratio IC50 was determined as 6 in [3] and 4 in test [6]. The half-inhibitory concentration (IC50) in test [1] was 39.7 nM; in [7], 153 nM; in [8], 253 nM. In addition, the inhibition in test [2] came out at 69.4%. With `CCc1ccc([C@@H]2c3[nH]c4ccccc4c3C[C@H]3C(=O)N(C)CC(=O)N23)o1`, the inhibition in [2] came to 41.1%.

As for `CCc1ccc([C@@H]2c3[nH]c4ccccc4c3C[C@H]3C(=O)N(C)CC(=O)N23)s1`, the IC50 in test [1] is 61 nM. In addition, the inhibition in test [2] is 72.7%. As for `CN1CC(=O)N2[C@@H](c3sccc3Br)c3[nH]c4ccccc4c3C[C@@H]2C1=O`, the inhibition in test [2] is 41.6%.

With `COc1cccc2cc(C3c4[nH]c5ccccc5c4CCN3c3ccc(-c4ccccn4)cn3)oc12` (centres undefined), the inhibition in [2] stood at 17.5%.

With `CCc1ccc(C(=O)c2[nH]c3ccccc3c2C[C@@H]2NC(=O)N(CC)C2=O)s1`, the inhibition in test [2] is 27.3%. On the same count and under the same terms, with `CCc1ccc(C(=O)c2[nH]c3ccccc3c2CCNc2ccc(-c3ccccn3)cn2)o1` the figure was 16.1%; with `CCNC(=O)N1[C@H](c2ccc(CC)s2)c2[nH]c3ccccc3c2C[C@@H]1C(=O)OC`, 41.3%. Same read-out and setting: with `CCc1ccc([C@H]2c3[nH]c4ccccc4c3C[C@@H]3C(=O)N(C)CC(=O)N23)s1` the figure was 38.8%. Still for that read-out and setting: with `CCc1ccc(C2c3[nH]c4ccccc4c3CCN2c2ccc(-c3ccccn3)cn2)o1` (centres undefined) the figure was 39.2%; with `O=C(c1cc2ccccc2o1)c1[nH]c2ccccc2c1CCNc1ccc(-c2ccccn2)cn1`, 17.7%. On to `Cc1ccc([C@@H]2c3[nH]c4ccccc4c3C[C@@H]3C(=O)N(C)CC(=O)N23)o1`, for which the IC50 in test [1] was 36.9 nM. Besides, the inhibition in test [2] came to 89.5%.

As to `CCc1ccc(C2c3[nH]c4ccccc4c3CCN2C(=O)/C=C/c2ccc(C(=O)OC)cc2)s1` (centres undefined), the inhibition in test [2] was found to be 43.9%. Still for that read-out and setting: next, `Cc1ccc(C2c3[nH]c4ccccc4c3CCN2c2ccc(-c3ccccn3)cn2)o1` (centres undefined): 23.2%. For the molecule `CCc1ccc([C@H]2c3[nH]c4ccccc4c3C[C@H]3C(=O)N(CC)C(=O)N23)s1`, the IC50 in test [1] was 383 nM. Moreover, the inhibition in test [2] was 44.1%.

In the case of `CN1CC(=O)N2[C@@H](c3ccc(Br)s3)c3[nH]c4ccccc4c3C[C@@H]2C1=O`, the inhibition in test [2] was found to be 39.8%. Still for that read-out and setting: with `CCc1ccc(C(=O)c2[nH]c3ccccc3c2C[C@@H]2NC(=O)CN(C)C2=O)s1` the figure was 23.3%; with `CCc1ccc(C(=O)c2[nH]c3ccccc3c2C[C@H]2NC(=O)CN(C)C2=O)s1`, 21.1%. Same read-out and setting: with `c1ccc(-c2ccc(N3CCc4c([nH]c5ccccc45)C3c3cc4ccccc4o3)nc2)nc1` (centres undefined) the figure was 15.2%. Same read-out and setting: with `Cc1ccc(C2c3[nH]c4ccccc4c3CCN2c2ccc(-c3ccccn3)cn2)s1` (centres undefined) the figure was 38.1%. On to `CCc1ccc([C@H]2c3[nH]c4ccccc4c3C[C@H]3C(=O)N(CC)C(=O)N23)o1`, for which, in test [1], the IC50 was found to be 81.2 nM. Moreover, in test [2], the inhibition worked out at 62.2%. Turning to `CCCc1ccc(C2c3[nH]c4ccccc4c3CCN2c2ccc(-c3ccccn3)cn2)s1` (centres undefined), the inhibition in [2] was 28%.

As to `CCCc1ccc(C(=O)c2[nH]c3ccccc3c2CCNc2ccc(-c3ccccn3)cn2)s1`, the inhibition in test [2] was found to be 18.3%.
